We go through 15 compounds from paper PMC7134359 (Nature, 2020).

Molecules are shown by their SMILES. “And” between values parts separate entries of the source, which are not always exact repeats. Equal entries are not always repeated. Where two headings read alike, the source gives them in different places.

Data set [1] concerns the target T1, mMT1 (Mus musculus, UniProt Q61184). Put plainly: 2-[125I]-iodomelatonin competition binding, CHO cell membranes. The note with it: read-out: KD mMT1.
Data set [2] has as its target T2, hMT2 (Homo sapiens, UniProt P49286).
T2 sequence (P49286 1-362): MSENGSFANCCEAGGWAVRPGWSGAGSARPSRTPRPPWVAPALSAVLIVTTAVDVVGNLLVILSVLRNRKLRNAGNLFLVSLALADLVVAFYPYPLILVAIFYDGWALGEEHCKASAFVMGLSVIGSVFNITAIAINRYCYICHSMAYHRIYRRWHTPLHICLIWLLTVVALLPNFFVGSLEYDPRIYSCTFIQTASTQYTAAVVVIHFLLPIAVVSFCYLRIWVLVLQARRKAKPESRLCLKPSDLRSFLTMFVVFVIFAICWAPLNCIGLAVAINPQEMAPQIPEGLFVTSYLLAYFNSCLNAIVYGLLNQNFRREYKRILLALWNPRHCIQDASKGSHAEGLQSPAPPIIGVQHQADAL
Put plainly: cell-based. Type of data set: cell-based. To be noted: for hMT2 Schild slope: Schild analysis, antagonism of melatonin.

Data set [3] concerns the target T1, mMT1. Put plainly: GloSensor cAMP assay. The note with it: for Emax: HEK293, read-out: mMT1 Emax. Format: cell-based. A digest of the protocol:
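HEK293T cells in DMEM with 10% dialyzed FBS were co-transfected with a mouse MT1 or MT2 (de-Tango-ized) construct plus GloSensor DNA (8 μg each). Next day, cells were seeded at 20,000/well in DMEM with 1% dialyzed FBS for 24 h, then switched to HBSS, 20 mM HEPES pH 7.4, 0.1% BSA. Inhibition of isoproterenol-stimulated cAMP was read by luminescence.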
Background: Changes in cAMP serve as a functional read-out for many G protein-coupled receptors.

Data set [4] in a line: Plasma pharmacokinetics and brain distribution. Type of data set: in vivo. The note with it: male, C57BL/6, mouse, iv, 2 mg/kg; for Kp at 30 min: brain and plasma; for AUC / Cmax / Vd / clearance / half-life: plasma. The gist of the method:
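Male C57BL/6 mice (nine) got a single 2 mg/kg IV dose in 5% N-methyl pyrrolidone, 5% Solutol HS-15, 90% saline. Retro-orbital blood (~60 μL, three mice per time point, light isoflurane) was taken at 0.08–24 hr and plasma stored at -70°C. Brains were collected at 0.5, 4 and 24 hr and homogenized in ice-cold PBS pH 7.4 at three times brain weight.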

The target of data set [5] is hMT1 (Homo sapiens, UniProt P48039). As to the kind of experiment: GloSensor cAMP assay. Type of data set: cell-based. To be noted: for hMT1 Schild slope: Schild analysis, antagonism of melatonin, cAMP.
Data set [6] deals with C3H/HeN mice (WT, MT1KO, MT2KO). As to the kind of experiment: Re-entrainment. Type of data set: in vivo, mouse.
For data set [7] the test system is unchanged. The note with it: cited from earlier work.
Data set [8] has the same test system. As to the kind of experiment: Phase shift of circadian running wheel activity onset in constant dark. Type of data set: in vivo. To be noted: CT 10; 0.9 μg/mouse (about 0.03 mg/Kg).
Setting [9] is: MT2 activity, none detectable up to, cAMP assay.
The mark [10] stands for this setting: hMT2 pEC50 (Inverse), inverse agonist, isoproterenol-stimulated cAMP, HEK cells.
The mark [11] stands for this setting: hMT1 pEC50 (Inverse), inverse agonist, isoproterenol-stimulated cAMP, HEK cells.
The mark [12] stands for this setting: pEC50 MT1 (IA), inverse agonist, as summarised in PK table.
The mark [13] stands for this setting: hMT2 pEC50, inhibition of isoproterenol-stimulated cAMP, HEK cells, agonist.
The mark [14] stands for this setting: hMT1 pEC50, inhibition of isoproterenol-stimulated cAMP, HEK cells, agonist.

Sequence of hMT1 (P48039 whole entry): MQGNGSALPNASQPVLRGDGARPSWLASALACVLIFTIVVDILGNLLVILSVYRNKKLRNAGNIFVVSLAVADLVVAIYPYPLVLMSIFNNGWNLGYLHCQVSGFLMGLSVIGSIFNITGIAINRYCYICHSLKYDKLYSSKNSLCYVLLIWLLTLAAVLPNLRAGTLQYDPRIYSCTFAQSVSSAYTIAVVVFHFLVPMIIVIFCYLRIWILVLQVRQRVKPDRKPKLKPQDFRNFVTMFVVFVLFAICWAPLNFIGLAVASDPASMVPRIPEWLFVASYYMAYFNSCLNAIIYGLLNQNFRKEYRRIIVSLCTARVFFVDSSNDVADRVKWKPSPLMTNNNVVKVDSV
T1 sequence (Q61184 whole entry): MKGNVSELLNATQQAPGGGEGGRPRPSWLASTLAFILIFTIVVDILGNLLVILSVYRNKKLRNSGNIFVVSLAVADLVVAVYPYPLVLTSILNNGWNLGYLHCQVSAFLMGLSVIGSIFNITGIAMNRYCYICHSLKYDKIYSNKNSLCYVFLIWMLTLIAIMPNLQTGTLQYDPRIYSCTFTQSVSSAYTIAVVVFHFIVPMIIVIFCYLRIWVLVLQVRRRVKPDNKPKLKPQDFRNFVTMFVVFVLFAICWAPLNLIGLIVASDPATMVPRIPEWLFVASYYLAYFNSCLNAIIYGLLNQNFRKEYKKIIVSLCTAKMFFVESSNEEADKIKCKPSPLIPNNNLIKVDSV

In the case of `COc1ccc2[nH]c(I)c(CCNC(C)=O)c2c1` [2-[^125I]-iodomelatonin, 2-[^125I]-Iodomelatonin], the Kd in data set [1] (GTP buffer) came out at 0.201 nM; in data set [1] (control buffer), 0.087 nM.
The compound `COc1cccc2c1CCN(C(=O)c1ccc(F)nc1)C2` [ZINC182731037] registered an EC50 in data set [2] (setting [9]) above 30000 nM.
For the compound `CC(C)c1ccc(CNc2cccc(-c3nnc[nH]3)c2)cc1` [ZINC157673384], the EC50 in data set [3] was 100 nM; in data set [2] (setting [10]), 661 nM; in data set [2] (pEC50 MT2 (IA), inverse agonist, as summarised in PK table) it was 631 nM; in data set [5] (setting [11]) it was 20.9 nM; in data set [5] (setting [12]) it was 20 nM. Also, the Emax in data set [3] was -49 ± 3%; in data set [2] (HEK293, read-out: hMT2 % Emax (Inverse)) it was 153%; in data set [2] (HEK293, read-out: hMT2 Emax) it was -153 ± 14%; in data set [5] (HEK293, read-out: hMT1 % Emax (Inverse)) it was 47%; in data set [5] (HEK293, read-out: hMT1 Emax), -47 ± 12%. This compound showed a Kp at 30 min in data set [4] of 1.43. For the same compound, the AUC in data set [4] turned out to be 564 ng·h/mL. The same compound returned a maximum concentration (Cmax) in data set [4] of 1300 ng/mL. The same compound returned a distribution volume (Vd) in data set [4] of 1.38 L/kg. Moreover, the clearance in data set [4] was 58.5 mL/min/kg. Besides, in data set [4], the half-life was 19.2 min. Besides, the Kb is 200 nM in data set [2] and 12.6 nM in data set [5]. Further, the “hMT2 Schild slope” value in data set [2] (cAMP) is listed as 1.0 ± 0.1. Also, the “hMT1 Schild slope” value in data set [5] is recorded as 0.80 ± 0.04.
On to `CN(Cc1ccncc1)c1ccnc(Cl)c1` [ZINC223593565], for which the Emax in data set [2] (HEK293, read-out: hMT2 % Emax) is 58%; in data set [5] (HEK293, read-out: hMT1 % Emax), 86%. The EC50 in data set [2] (setting [13]) is 355 nM; in data set [5] (setting [14]), 398 nM.
In the case of `COc1ccc(CN(C(=O)[C@H]2C[C@@H]2C)c2ccncc2)cc1` [ZINC151209032], the Emax in data set [5] (HEK293, read-out: hMT1 % Emax) is 88%. In addition, the EC50 in data set [5] (setting [14]) is 2000 nM. The “melatonin receptor type selectivity (grouping)” value in data set [5] (hMT1 versus hMT2, cAMP assays) is “MT1-selective”.
On to `COc1ccc2[nH]cc(CCNC(C)=O)c2c1` [melatonin], for which the effect on re-entrainment result in data set [6] (30 μg/mouse) is recorded as “accelerates re-entrainment”. For the same compound, the “ED50 (phase advance)” value in data set [7] is 0.72 μg/mouse.
`COc1ccc(CN(C(=O)c2scc(C)c2Cl)c2ccncc2)cc1` [ZINC485552623] displayed an EC50 in data set [5] (setting [14]) above 10000 nM.
Turning to `Clc1ccc(CNc2cccc(-c3nnc[nH]3)c2)c(Br)c1` [ZINC555417447], in data set [3], the concentration for a half-maximal effect (EC50) is 63.1 nM and the Emax was -56 ± 5%. Moreover, in data set [4], the Kp at 30 min is 3.03, the area under the curve (AUC) was determined as 494 ng·h/mL, the Cmax amounted to 1950 ng/mL and the distribution volume (Vd) was 1.11 L/kg. In data set [4], this compound showed a clearance of 67.1 mL/min/kg and a half-life of 16.2 min. In data set [2] (cAMP), the “hMT2 Schild slope” value is listed as 1.3 ± 0.4. Moreover, a half-maximal effect in data set [2] (setting [10]) (EC50) was put at 2000 nM. Further, in data set [5], the “hMT1 Schild slope” value came to 0.98 ± 0.03. Also, in data set [5] (setting [11]), the EC50 was 40.7 nM and 39.8 nM. In data set [5] (setting [12]), this compound gave an EC50 of 39.8 nM. In addition, in data set [8], the “advance of the onset of activity” value is recorded as “approximately 1 hour”.
On to `COc1ccc(CN(C)C(=O)c2cccc(OC(F)F)c2)cc1O` [ZINC353044322], for which, in data set [2] (setting [9]), the EC50 is above 30000 nM.
With `COc1ccc(CN(C(=O)c2ccccc2F)c2ccncc2)cc1` [ZINC151192780], the “selectivity for MT2 over MT1” value in data set [2] (cAMP) was 89 fold.
`Cc1cc(=O)n2ccn(CCc3ccc4c(c3)OC(F)(F)O4)c2n1` [ZINC664088238]: the EC50 in data set [5] (setting [14]) is above 10000 nM.
For the compound `CC(=O)NCCc1c(Cc2ccccc2)[nH]c2ccccc12` [luzindole], the effect on re-entrainment entry in data set [6] (300 μg/mouse) is reported as “decelerates re-entrainment”.
In the case of `COc1ccc(Br)c(CNc2cccnc2)c1` [ZINC128734226], in data set [4], the Kp at 30 min was found to be 1.58, the AUC worked out at 282 ng·h/mL, the highest level (Cmax) was 1920 ng/mL and the Vd amounted to 1.11 L/kg. Besides, in data set [4], the clearance was found to be 118 mL/min/kg and the half-life is 17.4 min. In data set [2] (setting [13]), a half-maximal response (EC50) required 6.31 nM. The EC50 in data set [5] (setting [14]) was 158 nM.
Turning to `COC(=O)c1ccc(CSc2nnc(C3CC3)[nH]2)s1` [ZINC159050207], the Emax in data set [2] (HEK293, read-out: hMT2 % Emax) was 83%; in data set [5] (HEK293, read-out: hMT1 % Emax) it was 99%. Further, the figures for the EC50 in data set [2] (setting [13]) and in data set [5] (setting [14]) were 2 nM and 1 nM, respectively.
Turning to `Cc1nc(-c2cccc(NCc3ccccc3Cl)c2)n[nH]1` [ZINC37781618], the 50% effective concentration (EC50) in data set [2] (hMT2 pEC50 (inactive analog), tested at concentrations up to 30μM) is above 31600 nM; in data set [5] (hMT1 pEC50 (inactive analog), tested at concentrations up to 30μM), above 31600 nM.

As usually defined, the Kd is the equilibrium constant for the complex coming apart. One may read the EC50 as the concentration giving half of the maximal effect. The low end stands for a more potent agent, the high end for a less potent agent. The term Emax denotes the greatest response seen or fitted, relative to the assay's reference. As a reminder, the Kp is tissue or fluid exposure divided by exposure in the circulation. In general, AUC refers to concentration integrated over time. What is called Cmax is the peak of the concentration-time curve. The term Vd denotes the apparent volume that relates the amount in the body to the concentration in plasma or blood. Read a high Vd as wide distribution into tissue. For orientation: clearance means a measure of how efficiently the substance is removed, as volume per time. The low end stands for a low capacity for elimination, the high end for a high capacity for elimination. The term half-life denotes the time needed for the level to fall by half in the phase considered. Read a low half-life as fast loss.
